# According to ChEMBL document CHEMBL3228045, “1-(Dichloroacetyl)-1,2,3,4-tetrahydro-6-quinolinol esters. New potent antiamebic agents” (J Med Chem, 1979):
# How the values were obtained:
# [1] = Antiamebic activity against Entamoeba criceti infected in hamster assessed as reduction of trophozoites in cecum administered intragastric gavage bid for three consecutive days by microscopy; assay type: functional; conditions: Caecum, po
# In short: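 Vehicle: 10% gelatin suspension, given by intragastric gavage in two split portions daily (morning and afternoon) for 3 consecutive days, dosed as (mg/kg)/day. Colony infection rate was at least 90%. Five hamsters per group at three twofold dose levels. The day after the last dose, cecal-wall scrapings in saline were examined microscopically at 43×. An animal with no trophozoites counted as cleared.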
# [2] = Antiamebic activity against trophozoite form of Entamoeba criceti infected in hamster assessed as reduction in spontaneous infection in cecum administered intragastric gavage as single dose by microscopy; assay type: functional; conditions: Caecum, po
# In short: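 Hamsters with spontaneous Entamoeba criceti infection were given one oral dose of drug. ED50 is reported ± SE in mg/kg po.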
# [3] = Antiamebic activity against Entamoeba criceti infected in hamster assessed as reduction of trophozoites in cecum administered intragastric gavage as four dose by microscopy; assay type: functional; conditions: Caecum, po
# Hamster = assay: Toxicity in hamster assessed as mortality at 10 mg/kg, po by acute test; assay type: organism-based; set-up: dose 10 mg/kg, route oral; conditions: cricetinae, in vivo
# Rattus norvegicus = assay: Toxicity in rat assessed as mortality at 10 mg/kg, po by acute test; assay type: organism-based; set-up: dose 10 mg/kg, route oral; conditions: in vivo
smiles,measurement,setting,value
O=C(C(Cl)Cl)N1CCCc2cc(O)ccc21,ED50,[1],1.2 mg/kg
O=C(Oc1ccc2c(c1Cl)CCCN2C(=O)C(Cl)Cl)c1cccs1,ED50,[1],0.22 mg/kg
O=C(Oc1ccc2c(c1)CCCN2C(=O)C(Cl)Cl)c1ccccc1,ED50,[1],0.2 mg/kg
same,ED50,[2],1.6 mg/kg
CCCCCC(=O)Oc1ccc2c(c1)CCCN2C(=O)C(Cl)Cl,ED50,[1],1.75 mg/kg
O=C(CCl)N1CCCc2cc(O)ccc21,ED50,[1],2 mg/kg
O=C(N1CCCc2cc(O)ccc21)C(Cl)(Cl)Cl,ED50,[1],3 mg/kg
O=C(Oc1ccc2c(c1Br)CCCN2C(=O)C(Cl)Cl)c1ccco1,ED50,[1],0.39 mg/kg
CCOCCN(Cc1ccc(Oc2ccc([N+](=O)[O-])cc2)cc1)C(=O)C(Cl)Cl [ETOFAMIDE],ED50,[3],0.38 mg/kg
CCCC(=O)Oc1ccc2c(c1)CCCN2C(=O)C(Cl)Cl,ED50,[1],0.75 mg/kg
O=C(C(Cl)Cl)N1CCCc2c1ccc(O)c2Br,ED50,[1],0.56 mg/kg
CNC(=O)Oc1ccc2c(c1)CCCN2C(=O)C(Cl)Cl,ED50,[1],5.7 mg/kg
O=C(Oc1ccc2c(c1)CCCN2C(=O)C(Cl)Cl)c1ccco1 [QUINFAMIDE],Activity,Hamster,Non-toxic
same,ED50,[1],0.2 mg/kg
same,Activity,Rattus norvegicus,Non-toxic
same,ED50,[2],0.75 mg/kg
O=C(C(Cl)Cl)N1CCCc2c1ccc(O)c2Cl,ED50,[1],0.5 mg/kg
O=C(Oc1ccc2c(c1Br)CCCN2C(=O)C(Cl)Cl)c1cccs1,ED50,[1],1.24 mg/kg
O=C(Oc1ccc2c(c1)CCCN2C(=O)C(Cl)Cl)c1cccs1,ED50,[1],0.16 mg/kg
same,ED50,[2],4.8 mg/kg
O=C(Oc1ccc2c(c1Cl)CCCN2C(=O)C(Cl)Cl)c1ccco1,ED50,[1],0.21 mg/kg
CN(C(=O)C(Cl)Cl)c1ccc(OC(=O)c2ccco2)cc1 [DILOXANIDE FUROATE],ED50,[1],> 3.2 mg/kg
